Assay results taken from ChEMBL document CHEMBL1122864, “1,2-Dihydro-2-oxo-6-(2,2-dimethylpropyl)-3-pyridinecarboxylic acid, analogues, and derivatives. A new class of oral hypoglycemic agents” (1985).
Activity calls are given as the source filed them. The rule behind the calls is not given here.

Legend:
[1] = system: Rattus norvegicus; assay: Hypoglycemic activity in blood glucose at 2 hr (treated) in the 18-h fasted normal rat at a dose of 100 mg/kg; assay type: functional
In short: (§1)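 Sprague-Dawley-derived rats (120–130 g), fasted 18 h, in groups of four. Each got 0.5 mL by stomach tube of test compound (100 mg/kg), tolbutamide (25 mg/kg) or vehicle (carboxymethylcellulose/Polysorbate 80/NaCl/benzyl alcohol in water). Then 1.0 mL 12.5% glucose in 0.9% saline was given s.c. Barbiturate anesthesia at 110 min; vena cava blood drawn 9 min later.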

[2] = species on record: Rattus norvegicus; assay: Hypoglycemic activity in blood glucose at 2 hr (positive control) in the 18-h fasted normal rat; assay type: functional; in short: as §1
[3] = species on record: Rattus norvegicus; assay: Hypoglycemic activity in the 18-h fasted normal rat with respect to 1-butyl-3-(p-tolylsulphonyl)urea; assay type: functional
In short: (§2)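 In 18-h fasted rats (oral dosing, s.c. glucose load), activity was first confirmed, then compounds were retested at half-dose intervals alongside the positive control. Potency relative to tolbutamide came from a parallel line assay.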

[4] = system: Rattus norvegicus; assay: Hypoglycemic activity in the 18-h fasted normal rat with respect to 1-butyl-3-(p-tolylsulphonyl)urea; inactive at 100 mg/kg at the second stage of testing; assay type: functional, organism-based; design: dose 100 mg/kg; in short: as §2
[5] = species on record: Rattus norvegicus; assay: Hypoglycemic activity in blood glucose at 2 hr (treated) in the fasted-refed rat; assay type: functional
In short: (§3)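 Fasted-refed model: rats fasted 18 h, then given 2 mL liquid diet by stomach tube, otherwise handled as in the fasted-rat test. Blood glucose % change read at 2 h.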

[6] = species on record: Rattus norvegicus; assay: Hypoglycemic activity in blood glucose at 2 hr (positive control) in the fasted-refed rat; assay type: functional; in short: as §3

Compound | Change [1] | Change [2] | Relative potency [3] | Relative potency [4] | Change [5] | Change [6]
CC(C)Cc1ccc(C(=O)O)c(=O)n1C | -36% | -22% | 0.6 |  |  | 
CC(C)CCc1ccc(C(=O)O)c(O)n1 | -4% | -28% |  | inactive |  | 
CC(C)(C)Cc1ccc(C(=O)O)c(O)n1 | -59% | -39% | 13 |  | -60% | -40%
CC(C)(C)Cc1ccc(C(=O)O)cn1 | -4% | -31% |  | inactive |  | 
CCCCCCC(C)(C)Cc1ccc(C(=O)O)c(O)n1 | 8% | -37% |  | inactive |  | 
CC(C)(C)Cc1ccc(C=O)c(O)n1 | -47% | -47% | 5.9 |  |  | 
CC(C)(C)c1ccc(C(=O)O)c(O)n1 | -69% | -39% | 1 |  | -58% | -40%
CCCCCc1ccc(C(=O)O)c(O)n1 | -2% | -25% |  | inactive |  | 
Cc1ccc(C(=O)O)c(O)n1 | 1% | -34% |  | inactive |  | 
CC(C)Cc1ccc(C(=O)O)c(O)n1 | -61% | -34% | 1 |  | -54% | -48%
CCCCCCC(C)(C)c1ccc(C(=O)O)c(O)n1 | 5% | -37% |  | inactive |  | 
CC(C)(C)Cc1ccc(CO)c(O)n1 | -40% | -26% | 5.3 |  |  | 
CC(C)(C)Cc1ccc(-c2nn[nH]n2)c(O)n1 | -37% | -34% | 1.6 |  |  | 
O=C(O)c1ccc(CC2CCC2)nc1O | -14% | -37% |  | inactive |  | 
CCC(C)(C)Cc1ccc(C(=O)O)c(O)n1 | -54% | -38% | 3.8 |  |  | 
CCC(C)(C)c1ccc(C(=O)O)c(O)n1 | -67% | -32% | 0.9 |  |  | 
CC(C)(C)Cc1ccc(C(N)=O)c(O)n1 | 30% | -25% |  | inactive |  | 
O=C(O)c1ccc[nH]c1=O | -26% | -33% | 0.25 |  | -4% | -55%
CC(C)(C)Cc1ccnc(O)c1C(=O)O | -9% | -34% |  | inactive |  | 
CC(C)c1ccc(C(=O)O)c(O)n1 | -23% | -26% |  | inactive |  | 
Cn1c(CC(C)(C)C)ccc(C(=O)O)c1=O | -3% | -34% |  | inactive |  | 
CC(C)(C)Cc1ccc(C(=O)[O-])c(O)n1.[Na+] | -56% | -26% | 7.9 |  |  | 
CCOC(=O)c1ccc(CC(C)(C)C)nc1O | -54% | -42% | 7.4 |  |  | 
CC(C)(C)CC1=NC(=O)CC=C1 | -1% | -36% |  | inactive |  | 
CC(C)(C)Cc1ccc(CC(=O)O)c(O)n1 | -25% | -25% | 0.25 |  |  | 
